According to paper PMC8263925 (The Journal of General Physiology, 2021):
Each block holds one compound with its values, some of them ahead of it.

Experiments:
[1] = molecular target: T1, Hv1 WT (Homo sapiens, UniProt Q96D96); format: cell-based; details: for inhibition kinetics: fast and slow components: RDT = 0.2
T1 sequence (Q96D96 1-273): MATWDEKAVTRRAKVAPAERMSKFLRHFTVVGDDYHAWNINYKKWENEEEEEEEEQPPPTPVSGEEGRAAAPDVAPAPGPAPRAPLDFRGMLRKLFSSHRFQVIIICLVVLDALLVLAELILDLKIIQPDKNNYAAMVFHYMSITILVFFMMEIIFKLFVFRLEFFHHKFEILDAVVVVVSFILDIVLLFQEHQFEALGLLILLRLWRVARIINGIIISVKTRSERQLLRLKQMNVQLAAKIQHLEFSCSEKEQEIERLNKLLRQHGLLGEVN
In short: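 WT channel in inside-out oocyte patches, symmetric pH 6.0, 22 ± 1°C. Holding −40 mV, depolarization to +120 mV; relative depolarization time td/(tr + td) of 0.1, 0.2, 0.3 or 0.5. 50 µM perfused into bath, then washed out. End-pulse current normalized. Decay fitted double-exponentially (τfast, τslow, weights, c∞); recovery fitted single-exponentially. n = 7, 7, 5, 8 per RDT; SEM.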

[2] = tested on: Hv1; details: full set of concentration points; ref Zhao et al., 2021; cited from earlier work
[3] = molecular target: T1, Hv1 WT; experiment: Inside-out patch, pulsed application of inhibitor to the closed channel; format: cell-based; details: 100 µM pulses, membrane held at 0 mV or −80 mV
In short: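 WT channel, inside-out oocyte patches, pH 6.0. Test compound (100 µM) applied in 3 s pulses while the membrane was held closed at −40 mV, or at 0 mV or −80 mV. Current read after each pulse with a step to +120 mV. Control pulses of a reference Hv1 inhibitor given first to confirm complete washout between depolarizations.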

[4] = molecular target: T1, Hv1 WT; details: 200 µM; ref Hong et al. (2013); cited from earlier work

inhibition kinetics: fast and slow components ([1]; 50 μM): with fast and slow components
Compound: Cc1[nH]c(N)nc1CNC(=O)c1cc(F)cc(F)c1 [HIFNH, N-[(2-amino-5-methyl-1H-imidazol-4-yl)methyl]-3,5-difluorobenzamide]

inhibition when transiently perfused on closed channel [3]: failed to produce any inhibition | return of current to original level upon washout ([1]; after 50 μM, washout): a few seconds | inhibition at 50 µM ([1]; read-out: stable inhibited current level (of the original current)): ~50%
Compound: N=C(N)Nc1nc2ccccc2[nH]1 [2GBI, 2-guanidinobenzimidazole, reference compound]
G-V shift [4]: lack of G-V shift

inhibition kinetics: fast and slow components ([1]; 50 μM): with fast and slow components
Compound: Cc1[nH]c(N)nc1CCC(=O)c1ccccc1 [HIFNF, 3-(2-amino-5-methyl-1H-imidazol-4-yl)-1-phenyl-propan-1-one]

The next lines start with the compound.

Compound: Nc1nc2ccccc2[nH]1 [ABI, 2-aminobenzimidazole, reference compound]
extent and kinetics of proton current inhibition compared with 2GBI ([1]; 50 μM, same conditions as 2GBI): inhibited the proton current to a smaller extent but with similar kinetics

Compound: Cc1[nH]c(N)nc1/C=C/C(=O)c1cc(F)cc(F)c1 [HIFEN, (2E)-3-(2-amino-5-methyl-1H-imidazol-4-yl)-1-(3,5-difluorophenyl)prop-2-en-1-one]
Hill coefficient [2]: 1.50 ± 0.11 | inhibition kinetics: fast and slow components ([1]; 50 μM): with fast and slow components

Compound: Cc1[nH]c(N)nc1CCC(O)c1cc(F)cc(F)c1 (stereo not shown) [HIFOH, 3-(2-amino-5-methyl-1H-imidazol-4-yl)-1-(3,5-difluorophenyl)propan-1-ol]
inhibition kinetics: fast and slow components ([1]; 50 μM): did not have a significant slow component
